Consider 167 variants from the RNAGym collection of RNA variant scans (doi:10.1126/science.aae0568).

B1: tRNA (parent)
chain: GUUCCGUUGGCGUAAUGGUAACGCGUCUCCCUCCUAAGGAGAAGACUGCGGGUUCGAGUCCCGUACGGAACG

Variants at the floor of the assay were thinned out.

Variants of B1 are the subject of this data set. The data set is described as follows: yeast fitness relative to wild type (ratio to wild type); higher = fitter; tRNA-Arg(CCU), competitive growth, 37 C, YPD. Summed up:
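Variants of the tRNA-Arg(CCU) gene, chemically synthesised with a 3% per-site mutation rate at 69 sites, were placed at the native genomic locus in Saccharomyces cerevisiae. The pooled strains were competed in YPD at 37°C for 24 hours in six parallel replicates. Gene amplicons from the start population and from each end population were read by 100-nucleotide paired-end sequencing. Darwinian fitness relative to wild type came from changes in genotype frequencies; genotypes needed ≥ 100 starting reads, and estimates < 0.5 were set to 0.5.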
As for C27A U28A C30G G67A, the yeast fitness came to 0.587. C27A A40G: the yeast fitness was 0.843. As to C27A A40C, the yeast fitness was determined as 0.775. Turning to C27A A36G A70U, the yeast fitness is 0.561. Regarding C27A U64A G68C, the yeast fitness was at most 0.5. Turning to U26G U35A A69G A70G, the yeast fitness was determined as 0.732. With C27G C33U A45U, the yeast fitness came to 0.568. Regarding C27A C30A A43C C62G, the yeast fitness is at most 0.5. As for C27G C46A C49G, the yeast fitness was determined as 0.704.

As to C27A A45C C49A C61U, the yeast fitness was at most 0.5. As for U26G U59A, the figure is 0.663; as for U26G U59G, 0.704. On to C27A A36U, for which the yeast fitness stood at 0.802. With C27A G44A A69C, the yeast fitness was at most 0.5. Take C27G C30G C33G A37C G52C: the yeast fitness was at most 0.5. As for C27A G63A, the figure is 0.88; as for C27A C33U G52C C62G, 0.579. Regarding C27A C31U C33A A42U G67A, the yeast fitness is at most 0.5. Regarding C27G C31G U53A G56A G63A, the yeast fitness came to 0.534. In the case of C27G C29U, the yeast fitness came to 0.578.

On to C27G A36U G39C A69C, for which the yeast fitness was found to be 0.548. As for C27A A42C A57G, the figure is at most 0.5; as for C27G C34G, at most 0.5; as for C27G C29A C33A A43C, 0.574.

In the case of C27A G41A A45U U59G, the yeast fitness is at most 0.5.

For the variant C27A A45U C60G A65U, the yeast fitness is 0.54. On to C27G C31U G68A, for which the yeast fitness is at most 0.5. As for C27G A36G C66G, the yeast fitness was 0.548. For the variant C27G C33G G39A C46U C60G, the yeast fitness was at most 0.5. As for C27G C30U G38C G58A, the figure is 0.679. As for C27G A42C A65C, the figure is at most 0.5; as for C27A C34U A42C U53G, at most 0.5; as for C27G A36U A69C, at most 0.5. On to C27G A43U A57G, for which the yeast fitness is at most 0.5. As to C27G C33A, the yeast fitness was 0.593.

Turning to C27G C33G, the yeast fitness was determined as 0.524.

On to C27G C31A G56A, for which the yeast fitness is at most 0.5. As for C27A U28G U64C, the yeast fitness was at most 0.5. With C27A A40C A45U A57U A70U, the yeast fitness was 0.588. For the variant C27G A70G, the yeast fitness came out at 0.718. For the variant U26G G67C G68A, the yeast fitness was at most 0.5. For the variant C27A C31A C46G, the yeast fitness was found to be 0.688. In the case of C27A C46A it was 0.907; in that of C27A C46U, 1.05.

In the case of C27G C30U, the yeast fitness worked out at 0.619.

For C27G C30A, the yeast fitness was 0.632.

For C27A A42C C60U, the yeast fitness is at most 0.5. Consider C27A G56A, for which the yeast fitness is 0.707. In the case of C27A G39C C55G it was at most 0.5; in that of C27A G52U C55A, at most 0.5; in that of U26G U32A G51A, at most 0.5. With C27A U64A A69C, the yeast fitness was determined as 0.703. In the case of C27A U32G, the yeast fitness was 0.595. On to C27A C61U G68C, for which the yeast fitness was at most 0.5.

Turning to C27G C29A C55G, the yeast fitness is at most 0.5. For the variant C27G C31A C60G, the yeast fitness is at most 0.5. As for C27A C34A G67U A69C, the yeast fitness is at most 0.5.

As to C27G C34G C55G U59C C60U G67U, the yeast fitness was at most 0.5.

Regarding C27A A43C G44U, the yeast fitness amounted to 0.514. As to C27G C30G C62A, the yeast fitness was at most 0.5. As for C27A U47C, the yeast fitness was found to be 0.975. For the variant C27G C46U A70C, the yeast fitness stood at 0.729. In the case of C27G A43U U53C, the yeast fitness is at most 0.5. C27G A37G G63C U64C: the yeast fitness was at most 0.5. For C27G C31U, the yeast fitness is 0.772. For C27G C31A, the yeast fitness came to 0.501.

With C27G C31G, the yeast fitness worked out at 0.74.

As for C27A C29U C49U, the yeast fitness is at most 0.5. In the case of C27G A43C C62U, the yeast fitness is 0.599.

Take C27A C31A A69U: the yeast fitness was 0.567. In the case of C27A C31G C61U it was 0.669. In the case of C27G C34G U54A A70U it was at most 0.5; in that of C27A C31G C46U, 0.621; in that of C27A A40G C46G C62G, 0.687. Regarding C27A A36C A42U U64G, the yeast fitness was at most 0.5. As for C27A G48A, the figure is 0.995; as for C27A C34U, 0.598. U26G U32C: the yeast fitness came out at 0.821. Turning to C27A U59C C62A, the yeast fitness is at most 0.5. For the variant C27G C31A C46A G56C, the yeast fitness is at most 0.5. As to C27G C34A A40G, the yeast fitness came out at 0.644. As for C27A C34G A40G A65G, the figure is 0.799; as for C27A A37C, 0.597.

On to C27A A37G, for which the yeast fitness is 0.737. In the case of C27G C30A U47C it was 0.535; in that of C27G C46G A65G, 0.631; in that of C27A C30U C33G, 0.634.

As to C27G A42U C49U, the yeast fitness was 0.58. In the case of C27A A42G U54C it was at most 0.5.

In the case of C27A C33U G44C A45U G50C G67A, the yeast fitness is at most 0.5. As to C27A U54A A65U C66U, the yeast fitness was at most 0.5.

Turning to C27G A43G U47G A70G, the yeast fitness is at most 0.5. Turning to C27G A57C U59A C62G G68A, the yeast fitness turned out to be 0.532. Consider C27G A37G G39A C61G, for which the yeast fitness is 0.821. In the case of C27G A36U A45U A69C it was 0.577. As for C27A A36U A37U, the figure is 0.638; as for C27A U35C A42U A69G, at most 0.5; as for C27A A40C C46A, 0.597. For the variant C27A C62U A65C, the yeast fitness came to 0.63. Take C27A A42C G67C A69C: the yeast fitness was at most 0.5. Consider C27G A43C C46U C60U, for which the yeast fitness came to 0.748.

Regarding C27A A36G C46A G50A G51C, the yeast fitness was at most 0.5. In the case of C27G A37G G52U C61U G67A it was at most 0.5; in that of C27G C31G U59C, 0.604; in that of C27G C31G U59A, at most 0.5.

C27A C49G U53A C62A: the yeast fitness was 0.571. For C27A A70G, the yeast fitness is 0.857. As for C27A C31A C49U G58C C62U U64A, the yeast fitness is at most 0.5. For C27G C33A G48A G51C, the yeast fitness is at most 0.5. Take C27G A43C G56C: the yeast fitness is at most 0.5. Regarding C27G A37C G39A A45C, the yeast fitness was 0.646. For C27G C33G C55A, the yeast fitness is at most 0.5. C27G C31G U54G A70C: the yeast fitness was at most 0.5. In the case of C27A C33G A45C, the yeast fitness came to 0.53. In the case of U26G G58C it was 0.696. As for U26G G58A, the yeast fitness turned out to be 0.881.

As to C27A C33G, the yeast fitness was found to be 0.711. C27A C33U: the yeast fitness was determined as 0.799. Take C27G A42C A70U: the yeast fitness was at most 0.5. Take C27A C31G A65U: the yeast fitness came to 0.679. On to C27G A36C A42U C66U, for which the yeast fitness is at most 0.5. Consider C27A G51C, for which the yeast fitness is 0.704. In the case of C27A C55U it was 0.662. As for C27A A37U C60U G63A, the yeast fitness is 0.707. As to C27G C34A G68C, the yeast fitness was at most 0.5. Consider C27A A43C, for which the yeast fitness stood at 0.939.

C27A A43G: the yeast fitness was 0.778. Consider C27A A43U, for which the yeast fitness is 1.03. As for U26G G48A C61U A70U, the yeast fitness was determined as 0.68. With C27G C30G C31U U54C, the yeast fitness is at most 0.5. Turning to C27A C30U G44C, the yeast fitness was at most 0.5. Take C27G C31A A37C G50A C61G: the yeast fitness is at most 0.5. In the case of C27A G63C G68C, the yeast fitness was 0.524. With U26G G39A C46G G68A, the yeast fitness came to 0.522. For C27G A57C C62U, the yeast fitness amounted to 0.511. Consider C27G A45G, for which the yeast fitness stood at 0.722. As for C27A C30U A57C C62U, the figure is at most 0.5; as for C27G A45U C55A G56A, at most 0.5; as for C27A G50C, 0.721. On to C27A G50A, for which the yeast fitness came out at 0.848.

As for C27A A40C A43G, the yeast fitness was at most 0.5.

In the case of C27A G56C C62A A65C, the yeast fitness was 0.611. In the case of C27G C33U A69C, the yeast fitness came out at 0.544. For U26G G39C G58A C66U, the yeast fitness is at most 0.5. Regarding U26G G56A G67A, the yeast fitness amounted to 0.529. In the case of C27A A36U A37U A65U A70G, the yeast fitness was at most 0.5.

Take C27G C34G C46U: the yeast fitness turned out to be 0.65. As for C27G C31U A37G G58C, the yeast fitness was at most 0.5.

As to C27A G51A A70G, the yeast fitness is at most 0.5. As for C27A C34U A42U G50C G58A G68C A69G, the figure is at most 0.5; as for C27G C31G C61G A69U, 0.55. C27A U28A A70U: the yeast fitness was at most 0.5. With C27G A37G G38A, the yeast fitness is at most 0.5. Turning to C27A C61G, the yeast fitness was found to be 0.665. As for C27A C61U, the figure is 0.891. As to C27G C31U A65U A70U, the yeast fitness was at most 0.5.

As for C27A U28C, the yeast fitness worked out at 0.775. In the case of C27G A40U A70C it was at most 0.5; in that of C27G A36G A69U, 0.641. As for C27A C62A, the figure is 0.699. As to C27A G41A U47A A69U, the yeast fitness is at most 0.5.

Take C27A A36G A42G C66U: the yeast fitness is at most 0.5. In the case of C27G A43C C46U G58A, the yeast fitness is 1.02. Regarding C27G A65G C66G, the yeast fitness was at most 0.5. With C27G A36G C61A A65U, the yeast fitness is at most 0.5.

For C27A G41C A43C A45U, the yeast fitness is at most 0.5. In the case of C27G A37U A43G it was at most 0.5.
